High-throughput results (PubChem)
Yeast life ext = yeast lifespan extension; S. cerevisiae growth with nicotinamide, OD615; deaD strain in restrictive glucose medium; inhibition of the nicotinamide effect, % at 10 µM; 130,000 compounds, 0.68% hits; AID 775;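 active = inhibition above a set limit, placed 3 SD over the median of all compounds, cut at about 26% in these data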;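 also: 0% = nicotinamide-treated wells and 100% = cells grown without nicotinamide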
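Test system – modified budding yeast, DeaD strain · Compound – single dose 10 µM compound, 0.25% DMSO · Times – culture preincubation 4 h, compound exposure 48 h, both 30 °C · Detection – optical density (absorbance) at 615 nm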
WT yeast gro inh = growth inhibition of WT yeast, mitochondrial fusion screen. inhibition, % at 10 µM. 190,000 compounds, 2.1% hits. AID 1362. mitochondrial fusion phenotypic screen, WT strain; in the data active = inhibition above about 58%; tested in S. cerevisiae
RAM network inh = yeast RAM network inhibition | S. cerevisiae dse1pr::URA3 reporter, 5-FOA growth OD615, 2 d; analog-sensitive cbk1-as2 kinase mutant strain | 190,000 compounds, 1.8% hits | inhibition, % at 50 µM;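 active = inhibition above a set limit, 3 SD over mean compound inhibition, cut at about 8.4% in these data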;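 also: 0% = DMSO-only wells with no growth and 100% = 10 µM 1-NA-PP1 full growth; inhibition rescues growth on 5-FOA so higher OD means more RAM inhibition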
Measles CPE = protection of cells from measles virus. 140,000 compounds, 1.5% hits. protection (pct of control), % at 4 µM. AID 841. Measles virus-infected cells, CPE protection, absorbance; in the data active = protection mostly above about 24%, no sharp cut-off; inactive = mostly below about 26%
BB579 growth dn = chemicals that inhibit yeast BB579 growth in restrictive medium (lifespan-shortening candidates) | S. cerevisiae BB579 growth, OD615, 48 h | inhibition, % at 10 µM | 140,000 compounds, 0.51% hits | AID 804;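 active = inhibition above a set limit, 3 SD over the mean compound inhibition, cut at about 44% in these data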
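Assay system – yeast BB579 (DeaD) · Dosing – single compound dose of 10 µM, 0.25% DMSO final · Detection – OD615 turbidity measurement · Buffer or medium – CSMM-D restrictive synthetic medium containing dextrose (glucose) · Benchmarks – positive control amphotericin B 10 µg/mL · Incubation – 48 h exposure, 30 °C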
DAT uptake mod = human DAT dopamine uptake with cocaine, either direction; AID 449768; B-score at 10 µM; LLC-PK1 hDAT cells, [14C]-dopamine uptake with cocaine IC80; actives deviate in either direction; 110,000 compounds, 1.3% hits; Q01959;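 active = Z score or B-score, a plate-position-corrected score, falls beyond the plate's 99.7% confidence bounds, in either direction; inactive = both scores lie inside the 99.7% bounds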;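 also: scored against the spread of the other compound wells on the same plate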
Target sequence (Q01959 whole entry, looked up): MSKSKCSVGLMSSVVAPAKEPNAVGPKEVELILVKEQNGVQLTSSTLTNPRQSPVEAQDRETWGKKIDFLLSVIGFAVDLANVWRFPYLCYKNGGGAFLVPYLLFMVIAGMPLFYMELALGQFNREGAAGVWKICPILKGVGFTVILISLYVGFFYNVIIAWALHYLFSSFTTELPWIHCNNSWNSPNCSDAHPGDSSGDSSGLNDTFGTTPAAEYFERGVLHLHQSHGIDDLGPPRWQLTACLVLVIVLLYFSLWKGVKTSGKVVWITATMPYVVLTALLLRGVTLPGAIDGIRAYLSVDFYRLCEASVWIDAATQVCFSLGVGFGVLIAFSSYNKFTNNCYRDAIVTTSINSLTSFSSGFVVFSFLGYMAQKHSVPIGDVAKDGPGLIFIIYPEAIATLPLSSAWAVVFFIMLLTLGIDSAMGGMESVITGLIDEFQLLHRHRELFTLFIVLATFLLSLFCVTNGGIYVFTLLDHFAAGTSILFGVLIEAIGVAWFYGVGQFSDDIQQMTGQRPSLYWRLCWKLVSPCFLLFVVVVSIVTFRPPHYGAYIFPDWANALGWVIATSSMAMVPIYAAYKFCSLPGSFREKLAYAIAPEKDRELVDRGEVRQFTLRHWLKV
Active calls of the source: *. Shown are actives, neighbours in structure and some others; about 6.1% of the full set was active somewhere.

Screening CCOc1ccc2nc(SCc3ccc(OC)cc3)sc2c1 returned Yeast life ext -5.5, WT yeast gro inh 18.9, RAM network inh 0.9, Measles CPE 9.0 and BB579 growth dn -47.5.
Cc1ccc(C2OC3=C(C(=O)CC(C)(C)C3)C(N)=C2C#N)o1 (stereo not given) was read as WT yeast gro inh 1.5 and RAM network inh -0.5.
Screening CC(OC(=O)c1cc(=O)[nH]c2ccccc12)C(=O)c1ccccc1 (stereo not given) returned WT yeast gro inh -2.3 and RAM network inh 3.7.
Screening CC(c1ccccc1)C1C(C#N)=C(N)OC2=C1C(=O)CC(C)(C)C2 (stereo not given) returned Yeast life ext 16.0, WT yeast gro inh 12.8, RAM network inh -0.9, Measles CPE 7.2, BB579 growth dn 1.9 and DAT uptake mod 2.76*.
`CCCCCCn1cnc2c(c1=O)c1nc3ccccc3nc1n2/N=C/c1ccco1` gave Yeast life ext -9.5, WT yeast gro inh 8.1, RAM network inh 3.3, Measles CPE 12.2, BB579 growth dn -57.9 and DAT uptake mod 3.96*.
Screening FC(F)(F)c1ccc(Cl)c(N/N=C/c2ccc(N3CCOCC3)s2)c1 returned Yeast life ext -2.0, WT yeast gro inh 58.2*, RAM network inh 1.8, Measles CPE 4.0 and BB579 growth dn -24.7.
Screening O=C(NNC(=S)NC(=O)c1cccs1)c1ccc(NC(=O)c2ccccc2)cc1 returned Yeast life ext 0.6, WT yeast gro inh -14.7, RAM network inh 3.4, Measles CPE 4.5 and BB579 growth dn -26.3.
Cc1cccc2cc(CN(CCN3CCOCC3)C(=O)NCc3ccccc3)c(=O)[nH]c12 was read as Yeast life ext -11.8, WT yeast gro inh -0.6, RAM network inh -0.7, Measles CPE 7.5, BB579 growth dn 5.2 and DAT uptake mod 1.88.
For Cn1c(=O)c([N+](=O)[O-])c(Cl)c2ccccc21 the results were WT yeast gro inh 51.8 and RAM network inh -1.4.
For CCOC(=O)C(=NC(C)CC)NNc1ccc(Br)cc1 (stereo not given) the results were Yeast life ext -6.6, WT yeast gro inh 70.3*, RAM network inh 0.3, Measles CPE 10.3 and BB579 growth dn 92.6*.
`Nc1ccc2nc(SCc3ccc([N+](=O)[O-])cc3)sc2c1` gave Yeast life ext -21.3, WT yeast gro inh -10.8, RAM network inh 3.1, Measles CPE 5.8 and BB579 growth dn -34.8.
Screening Cc1cc(NC(=O)c2cccc(COc3ccc(Br)cc3)c2)no1 returned Yeast life ext -5.5, WT yeast gro inh 12.1, RAM network inh 5.1, Measles CPE 8.4, BB579 growth dn 6.6 and DAT uptake mod 0.0648.
Screening S=C1NCN(C2CCCCC2)CN1Cc1ccccc1 returned Yeast life ext 10.0, WT yeast gro inh 2.8, RAM network inh 3.5, Measles CPE 4.2 and BB579 growth dn -35.7.
For O=C(/C=C/C=C/c1ccccc1)CC1(O)C(=O)N(CCc2ccccc2)c2ccccc21 (stereo not given) the results were Yeast life ext -6.9, WT yeast gro inh 60.2*, RAM network inh 3.8, Measles CPE 7.6 and BB579 growth dn -59.4.
`Cc1c(C(=O)NCc2ccccc2)oc2ccc(S(=O)(=O)N3CCCC3)cc12` gave Yeast life ext -0.3, WT yeast gro inh -8.7, RAM network inh 1.4, Measles CPE 10.7, BB579 growth dn -30.1 and DAT uptake mod 0.604.
For CC(=O)Nc1sc(NC(=O)c2ccc(C)cc2)nc1-c1cccs1 the results were WT yeast gro inh -8.6, RAM network inh 4.0, Measles CPE 3.9, BB579 growth dn -18.8 and DAT uptake mod -2.74*.
`N#C/C(=C\c1cc(Cl)cc(Cl)c1O)C(=O)NC1CCCCC1` gave Yeast life ext 19.1, WT yeast gro inh 19.2, RAM network inh 0.4, Measles CPE 15.5, BB579 growth dn -17.3 and DAT uptake mod -0.0869.
For Cc1ccc(S(=O)(=O)NNC(=O)C(O)(c2ccccc2C)c2ccccc2C)cc1 the results were Yeast life ext 5.0, WT yeast gro inh 12.3, RAM network inh 1.4, Measles CPE 9.8 and BB579 growth dn -27.3.
For COCCNC(=S)N(CCc1c(C)[nH]c2ccc(Cl)cc12)Cc1cccs1 the results were WT yeast gro inh 73.5* and RAM network inh 9.8*.
O=C(Nc1ccccc1)c1ccc(Br)o1 was read as Yeast life ext -5.8, WT yeast gro inh 12.8, RAM network inh 0.4, Measles CPE 3.9, BB579 growth dn -40.2 and DAT uptake mod 0.527.
`Cc1ccc(CS/C(Nc2ccccc2C)=C(\C#N)C(N)=O)c(C)c1` gave Yeast life ext -0.7, WT yeast gro inh 5.4, RAM network inh 4.3, Measles CPE 28.9 and BB579 growth dn -28.9.
For Oc1c(I)cc(I)c2cccnc12 the results were Yeast life ext -4.0, WT yeast gro inh 17.3, RAM network inh -0.7, Measles CPE 46.6, BB579 growth dn 82.9* and DAT uptake mod 0.173.
`O=C(NCc1ccccc1)c1ccc(C(=O)N(C2CCCCC2)C2CCCCC2)cc1` gave Yeast life ext -8.8, WT yeast gro inh 61.5*, RAM network inh 1.9, Measles CPE 25.4, BB579 growth dn -41.9 and DAT uptake mod 1.68.
`CS(=O)(=O)N1CCN(C(=O)c2c(F)cccc2F)CC1` gave Yeast life ext -21.6, WT yeast gro inh 9.7, RAM network inh 0.7, Measles CPE 0.5, BB579 growth dn 22.6 and DAT uptake mod -0.236.
Screening COc1ccc2[nH]c(=O)c(CN(Cc3cccs3)C(=S)Nc3cccc(C)c3)cc2c1 returned Yeast life ext -0.3, WT yeast gro inh 29.7, RAM network inh 10.2*, Measles CPE 17.9 and BB579 growth dn 6.9.
`Cc1ccc(OC(=S)Nc2ccc(O)cc2)cc1` gave WT yeast gro inh 7.8, RAM network inh 0.8, Measles CPE 8.1, BB579 growth dn 83.7* and DAT uptake mod -0.101.
For Cc1ccc(NC(=O)c2c(Cl)n(C)c3ccccc23)cc1 the results were Yeast life ext -28.4, WT yeast gro inh 9.7, RAM network inh 3.1, Measles CPE 2.9 and BB579 growth dn -56.9.
`CCOc1ccc(CCNC(=O)C(CCC(N)=O)NC(=O)OCc2ccccc2)cc1OCC` (stereo not given) gave WT yeast gro inh -4.4 and RAM network inh 2.4.
O=C(Cn1c(C(F)(F)F)nc2ccccc21)N=Nc1c(O)[nH]c2ccc(Br)cc12 was read as WT yeast gro inh -41.4 and RAM network inh 7.2.
`O=C(CCl)N1c2ccccc2OCC1c1ccccc1` (stereo not given) gave Yeast life ext 47.2*, WT yeast gro inh -4.3, RAM network inh 0.5, Measles CPE 0.3 and BB579 growth dn -48.6.
`CCOC(=O)c1ccc(NC(=S)N2CCSC2c2ccc(OC)cc2)cc1` (stereo not given) gave Yeast life ext 5.8, WT yeast gro inh 11.1, RAM network inh 3.1, Measles CPE 16.9 and BB579 growth dn -19.7.
For O=C(Nc1ccccc1)Nc1cc(OCC(F)(F)F)cc(OCC(F)(F)F)c1 the results were Yeast life ext 8.3, WT yeast gro inh 86.0*, RAM network inh 7.5, Measles CPE 22.8 and BB579 growth dn -17.4.
